In ChEMBL document CHEMBL1140901, “Discovery of novel arylethynyltriazole ribonucleosides with selective and effective antiviral and antiproliferative activity” (J Med Chem, 2009):
pEC50: −log10 of the molar value. Calls of active or inactive are those of the source. The calls are words filed in the database; no cut-off is given here.

What was measured:
MIA PaCa-2 [1] = assay: Antiproliferative activity against human MIAPaCa2 cells after 2 days by MTT assay; type: functional
Procedure, shortened: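 MiaPaCa-2 cells in DMEM with 10% FBS, seeded 15 000/well and left to attach overnight. Medium then replaced with compound at different concentrations, untreated medium as control. Incubated 48 h at 37 °C, 5% CO2. Viable cells read by MTT colorimetric assay.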

MIA PaCa-2 [2] = assay: Cell clycle arrest in human MIAPaCa2 cells assessed as increase in sub-G1/G0 fraction after 48 hrs by flow cytometry analysis; type: functional
Procedure, shortened: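 MiaPaCa-2 cells seeded at 10⁶ per 10 cm dish and left overnight. Treated 48 h, untreated as negative control. Cells trypsinised, fixed overnight in cold 70% ethanol at 4 °C, treated with RNase (500 µg/mL) and stained with propidium iodide (50 µg/mL). Sub-G1/G0 ratio read by flow cytometry on 10⁶ cells. Run in triplicate.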

MIA PaCa-2 [3] = assay: Induction of apoptosis in human MIAPaCa2 cells assessed as increase in DNA/histone nucleosome release into cytoplasm after 48 hrs by ELISA; type: functional
Procedure, shortened: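 MiaPaCa-2 cells seeded 15 000/well for 24 h, then treated 48 h, untreated as control. Lysate supernatant captured on streptavidin plate with biotin anti-histone and peroxidase anti-DNA antibodies, 2 h at room temperature. After washing, peroxidase substrate added for 20 min, read at 405/490 nm. Result given as fold absorbance over control. Triplicate.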

MIA PaCa-2 [4] = assay: Induction of apoptosis in human MIAPaCa2 cells assessed as increase in caspase 3/7 activation after 48 hrs; type: functional
Procedure, shortened: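 MiaPaCa-2 cells seeded 15 000/well; 24 h later treated 48 h. Caspase-3/7 measured by cleavage of fluorogenic Z-DEVD-R110 substrate (Apo-ONE reagent). Reagent incubated 30 min at room temperature, then fluorescence read. Triplicate; mean ± SE, n = 3.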

MIA PaCa-2 [5] = assay: Antitumor activity against human MIAPaCa2 cells transfected mouse assessed as reduction of tumor volume at 150 mg/kg, ip administered every 3 days for 4 weeks measured after 2 weeks; type: functional; set-up: scale not given: the % may be the effect or the level left; conditions: route intraperitoneal
Procedure, shortened: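 Male nude mice, 6 weeks old, inoculated subcutaneously with about 1 × 10⁷ MiaPaCa-2 cells plus 0.1 mL Matrigel. At 100 mm³ tumours, mice randomised; untreated mice served as control; five per group. Tumour volume measured weekly as length × width × depth × 0.5236. Mean ± SE, Student's t test.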

Hepatitis C virus [6] = assay: Antiviral activity against HCV in human HuH5.2 cells assessed as inhibition of replicon replication; type: functional, organism-based, Hepacivirus hominis; conditions: Huh-5-2
Procedure, shortened: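 Huh-5-2 replicon cells seeded 5000/well in DMEM with 2% FCS and 250 µg/mL G418. After 24 h at 37 °C, 3-fold serial dilutions given in DMEM without G418. Incubated 4 days at 37 °C. Replicon read as luciferase activity (Steady-Glo). EC50 is 50% inhibition of replication; mean ± SE, n ≥ 3.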

[7] = Cytotoxicity against human HuH5.2 cells; type: cell-based, Huh-5-2
Procedure, shortened: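 Huh-5-2 replicon cells were seeded at 5000/well in DMEM with 2% FCS and 250 µg/mL G418 and kept 24 h at 37 °C (5% CO₂). They were then exposed to 3-fold serial dilutions in medium without G418 for 4 days at 37 °C. CC₅₀ is the µM concentration inhibiting Huh cell proliferation by 50%, given as mean ± SE (n ≥ 3).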

Hepatitis C virus [8] = assay: Antiviral activity against HCV in human Huh9.13 cells assessed as inhibition of replicon replication; type: functional, organism-based, Hepacivirus hominis
Procedure, shortened: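 Huh-9-13 replicon cells seeded 5000/well in DMEM with 2% FCS and 1000 µg/mL G418. After 24 h at 37 °C, 3-fold serial dilutions given without G418 for 4 days. Cells washed and lysed, replicon RNA quantified by real-time PCR. EC50 is 50% drop in HCV RNA versus untreated control; mean ± SE, n ≥ 3.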

[9] = Cytotoxicity against human Huh-9-13 cells; type: cell-based
Procedure, shortened: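 Huh-9-13 replicon cells were seeded at 5000/well in DMEM with 2% FCS and 1000 µg/mL G418 and incubated 24 h at 37 °C. They then received 3-fold serial compound dilutions in G418-free medium for 4 days at 37 °C. CC₅₀ is the µM concentration inhibiting Huh cell proliferation by 50%, given as mean ± SE (n ≥ 3).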

Hepatitis C virus [10] = assay: Antiviral activity against HCV in human HuH6 cells assessed as inhibition of replicon replication; type: functional, organism-based, Hepacivirus hominis; conditions: HuH-6
Procedure, shortened: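 Huh-6 replicon cells seeded 15 000/well and treated with serial compound dilutions as for Huh-9-13. Incubated 3 days at 37 °C, then lysed in cells-to-cDNA buffer. Replicon RNA quantified by real-time PCR. EC50 is 50% drop in HCV RNA versus untreated control; mean ± SE, n ≥ 3.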

[11] = Cytotoxicity against human HuH6 cells; type: cell-based
Procedure, shortened: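 Huh-6 replicon cells were seeded at 15 000/well, handled as for Huh-9-13 (2% FCS DMEM, 3-fold serial dilutions without G418), and incubated 3 days at 37 °C. CC₅₀ is the µM concentration inhibiting Huh cell proliferation by 50%, given as mean ± SE (n ≥ 3).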

MIA PaCa-2 [12] = assay: Antiproliferative activity against human MIAPaCa2 cells by MTT assay; type: functional, cell-based
Procedure, shortened: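 MiaPaCa-2 pancreatic cancer cells in DMEM with 10% FBS, seeded at 15 000/well and allowed to attach overnight. Medium was then replaced with fresh medium containing compound, or medium alone as control. Cells were incubated for 48 h at 37 °C with 5% CO₂, and viable cells were counted by MTT colorimetric assay.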

| Compound | inhibition (INH) (MIA PaCa-2 [1]) [%] | fold change (FC) (MIA PaCa-2 [2]) | fold change (FC) (MIA PaCa-2 [3]) | fold change (FC) (MIA PaCa-2 [4]) | Activity (MIA PaCa-2 [5]) [%] | pEC50 (Hepatitis C virus [6]) | CC50 [7] [µM] | pEC50 (Hepatitis C virus [8]) | CC50 [9] [µM] | pEC50 (Hepatitis C virus [10]) | CC50 [11] [µM] | Activity (MIA PaCa-2 [12]) |
| --- | --- | --- | --- | --- | --- | --- | --- | --- | --- | --- | --- | --- |
| COC(=O)c1nc(C#Cc2ccc(C(F)(F)F)cc2)n([C@@H]2O[C@H](COC(C)=O)[C@@H](OC(C)=O)[C@H]2OC(C)=O)n1 | 59 | 3 | 3 | 6.8 | 60 | – | – | – | – | – | – | – |
| NC(=O)c1nc(C#Cc2ccc(C(F)(F)F)cc2)n([C@@H]2O[C@H](CO)[C@@H](O)[C@H]2O)n1 | – | – | – | – | – | 4.75 | 82.5 | 4.71 | > 120 | 4.36 | > 120 | – |
| NC(=O)c1nc(C#Cc2ccc(F)cc2)n(COCCO)n1 | – | – | – | – | – | 4.14 | > 160 | 3.90 | > 160 | 4.02 | 132 | – |
| NC(=O)c1nc(C#Cc2ccccc2)n(COCCO)n1 | – | – | – | – | – | 4.20 | > 170 | < 3.79 | > 170 | 3.95 | > 170 | – |
| COC(=O)c1nc(C#CC2(O)CCCC2)n([C@@H]2O[C@H](COC(C)=O)[C@@H](OC(C)=O)[C@H]2OC(C)=O)n1 | – | – | – | – | – | 4.28 | > 105 | 4.27 | > 105 | 4.60 | > 105 | – |
| NC(=O)c1ncn([C@@H]2O[C@H](CO)[C@@H](O)[C@H]2O)n1 [RIBAVIRIN] | – | – | – | – | – | 4.54 | – | 4.08 | 229 | 4.48 | > 100 | – |
| Nc1ccn([C@@H]2O[C@H](CO)[C@@H](O)C2(F)F)c(=O)n1 [GEMCITABINE] | 29 | – | – | 2 | – | – | – | – | – | – | – | – |
| NC(=O)c1nc(C#Cc2ccc(C(F)(F)F)cc2)n(COCCO)n1 | – | – | – | – | – | 4.85 | – | 4.44 | 79 | 4.29 | 87.5 | inactive |
